ChEMBL document CHEMBL4190286, “Modulating the Serotonin Receptor Spectrum of Pulicatin Natural Products” (J Nat Prod, 2017)
The source made the active and inactive calls. The calls are words filed in the database; no cut-off is given here.

Assays:
Mus musculus [1] = test: Anticonvulsant activity in ip dosed CF1 mouse assessed as protection against 44 mA current-induced seizure after 1 hr by 6 Hz psychomotor test; type: functional
In short: (§1)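 Mice received compound intraperitoneally at 10, 30 and 100 mg/kg. At 0.25, 0.5, 1, 2 and 4 h after dosing, four mice per time point were challenged with 32 or 44 mA for 3 s through corneal electrodes to elicit a partial psychomotor seizure. Data are the number of mice protected over the number tested at each time.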

Mus musculus [2] = test: Anticonvulsant activity in ip dosed CF1 mouse assessed as protection against 44 mA current-induced seizure after 15 mins by 6 Hz psychomotor test; type: functional; conditions: 0.25 h
In short: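 Mice received intraperitoneal doses of 10, 30 or 100 mg/kg. At 1/4, 1/2, 1, 2 and 4 h after dosing, four mice per time point were given 44 mA for 3 s through corneal electrodes to elicit a partial psychomotor seizure. The result is the number of mice protected over the number tested.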

[3] = molecular target: T1, 5-hydroxytryptamine receptor 5A (Homo sapiens, UniProt P47898); test: Binding affinity to 5-HT5A receptor (unknown origin) by radioligand binding assay
[4] = molecular target: T2, 5-hydroxytryptamine receptor 3A (Homo sapiens, UniProt P46098); test: Binding affinity to 5-HT3 receptor (unknown origin) by radioligand binding assay
T2 sequence (P46098 whole entry): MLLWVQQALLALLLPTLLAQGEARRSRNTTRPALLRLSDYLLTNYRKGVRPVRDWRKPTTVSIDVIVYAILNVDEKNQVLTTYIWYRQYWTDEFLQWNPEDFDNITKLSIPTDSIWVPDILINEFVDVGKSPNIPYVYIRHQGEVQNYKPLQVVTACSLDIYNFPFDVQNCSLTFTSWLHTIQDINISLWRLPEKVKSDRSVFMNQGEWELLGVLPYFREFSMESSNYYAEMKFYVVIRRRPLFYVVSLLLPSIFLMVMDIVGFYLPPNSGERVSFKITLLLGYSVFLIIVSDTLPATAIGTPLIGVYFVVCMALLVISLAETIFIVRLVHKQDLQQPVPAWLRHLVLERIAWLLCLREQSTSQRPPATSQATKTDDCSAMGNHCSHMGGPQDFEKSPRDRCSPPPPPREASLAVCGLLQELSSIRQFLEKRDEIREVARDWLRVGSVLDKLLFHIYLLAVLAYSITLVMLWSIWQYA

[5] = molecular target: T3, 5-hydroxytryptamine receptor 7 (Homo sapiens, UniProt P34969); test: Binding affinity to 5-HT7A receptor (unknown origin) by radioligand binding assay
[6] = molecular target: T4, 5-hydroxytryptamine receptor 2B (Homo sapiens, UniProt P41595); test: Antagonist activity at 5-HT2B receptor (unknown origin) by calcium release assay; type: functional
[7] = molecular target: T4, 5-hydroxytryptamine receptor 2B; test: Ratio of IC50 for antagonist activity at 5-HT2B receptor (unknown origin) by calcium release assay to Ki for displacement of [3H]-LSD from human 5-HT2B receptor expressed in baculovirus infected Sf9 cells; type: functional
[8] = molecular target: T5, 5-hydroxytryptamine receptor 1B (Homo sapiens, UniProt P28222); test: Displacement of [3H]-LSD from human 5-HT1B receptor expressed in baculovirus infected Sf9 cells
[9] = molecular target: T6, 5-hydroxytryptamine receptor 2C (Homo sapiens, UniProt P28335); test: Binding affinity to 5-HT2C receptor (unknown origin) by radioligand binding assay
T6 sequence (P28335 whole entry): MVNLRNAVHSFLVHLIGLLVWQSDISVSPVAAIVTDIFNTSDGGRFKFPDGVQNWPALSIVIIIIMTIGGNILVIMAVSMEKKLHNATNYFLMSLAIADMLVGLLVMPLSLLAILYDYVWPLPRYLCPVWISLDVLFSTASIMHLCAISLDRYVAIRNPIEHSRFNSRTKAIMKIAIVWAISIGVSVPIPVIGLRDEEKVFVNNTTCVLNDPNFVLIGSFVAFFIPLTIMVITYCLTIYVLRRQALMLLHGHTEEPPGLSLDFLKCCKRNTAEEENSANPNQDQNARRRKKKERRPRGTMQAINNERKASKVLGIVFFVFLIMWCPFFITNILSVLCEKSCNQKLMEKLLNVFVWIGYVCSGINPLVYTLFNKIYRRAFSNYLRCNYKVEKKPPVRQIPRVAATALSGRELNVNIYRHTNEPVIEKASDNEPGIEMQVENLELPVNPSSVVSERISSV

[10] = molecular target: T4, 5-hydroxytryptamine receptor 2B; test: Agonist activity at 5-HT2B receptor (unknown origin) by calcium release assay; type: functional
[11] = molecular target: T7, 5-hydroxytryptamine receptor 6 (Homo sapiens, UniProt P50406); test: Binding affinity to 5-HT6 receptor (unknown origin) by radioligand binding assay
[12] = molecular target: T8, 5-hydroxytryptamine receptor 1D (Homo sapiens, UniProt P28221); test: Binding affinity to 5-HT1D receptor (unknown origin) by radioligand binding assay
[13] = molecular target: T9, 5-hydroxytryptamine receptor 1E (Homo sapiens, UniProt P28566); test: Binding affinity to 5-HT1E receptor (unknown origin) by radioligand binding assay
[14] = molecular target: T10, 5-hydroxytryptamine receptor 2A (Homo sapiens, UniProt P28223); test: Binding affinity to 5-HT2A receptor (unknown origin) by radioligand binding assay
[15] = molecular target: T4, 5-hydroxytryptamine receptor 2B; test: Displacement of [3H]-LSD from human 5-HT2B receptor expressed in HEK cells after 90 mins by microbeta scintillation counting analysis; type: cell-based
[16] = molecular target: T11, 5-hydroxytryptamine receptor 1A (Homo sapiens, UniProt P08908); test: Antagonist activity at 5-HT1A receptor (unknown origin) by Tango assay; type: functional
T11 sequence (P08908 whole entry): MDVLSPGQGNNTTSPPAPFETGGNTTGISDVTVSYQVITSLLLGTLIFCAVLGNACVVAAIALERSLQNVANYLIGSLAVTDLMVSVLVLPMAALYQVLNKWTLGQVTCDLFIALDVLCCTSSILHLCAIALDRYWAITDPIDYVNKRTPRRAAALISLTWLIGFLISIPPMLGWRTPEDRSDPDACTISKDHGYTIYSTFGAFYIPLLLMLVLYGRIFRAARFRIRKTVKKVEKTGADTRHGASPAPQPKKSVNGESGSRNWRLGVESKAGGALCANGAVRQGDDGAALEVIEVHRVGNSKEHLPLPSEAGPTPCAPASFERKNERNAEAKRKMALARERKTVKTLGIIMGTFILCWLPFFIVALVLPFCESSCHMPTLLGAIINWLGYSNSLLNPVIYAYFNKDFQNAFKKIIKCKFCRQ

[17] = molecular target: T7, 5-hydroxytryptamine receptor 6; test: Displacement of [3H]-LSD from human 5-HT6 receptor expressed in HEK cells after 90 mins by microbeta scintillation counting analysis; type: cell-based
[18] = molecular target: T8, 5-hydroxytryptamine receptor 1D; test: Displacement of [3H]5-CT from human 5-HT1D receptor expressed in HEKT cells after 90 mins by microbeta scintillation counting analysis; type: cell-based
[19] = molecular target: T5, 5-hydroxytryptamine receptor 1B; test: Antagonist activity at 5-HT1B receptor (unknown origin) by Tango assay; type: functional
[20] = molecular target: T3, 5-hydroxytryptamine receptor 7; test: Displacement of [3H]-LSD from human 5-HT7A receptor expressed in HEK cells after 90 mins by microbeta scintillation counting analysis; type: cell-based
[21] = molecular target: T5, 5-hydroxytryptamine receptor 1B; test: Displacement of [3H]5-CT from human 5-HT1B receptor expressed in HEK cells after 90 mins by microbeta scintillation counting analysis; type: cell-based
[22] = molecular target: T10, 5-hydroxytryptamine receptor 2A; test: Displacement of [3H]Ketanserin from 5-HT2A (unknown origin) receptor after 90 mins by microbeta scintillation counting analysis
[23] = molecular target: T2, 5-hydroxytryptamine receptor 3A; test: Displacement of [3H]-GR65630 from human 5-HT3 receptor expressed in HEKT cells after 90 mins by microbeta scintillation counting analysis; type: cell-based
[24] = molecular target: T5, 5-hydroxytryptamine receptor 1B; test: Partial agonist activity at 5-HT1B receptor (unknown origin) by Tango assay; type: functional
[25] = molecular target: 5-hydroxytryptamine receptor 4 (Homo sapiens, UniProt Q13639); test: Antagonist activity at 5-HT4 receptor (unknown origin) by Tango assay; type: functional
[26] = molecular target: T1, 5-hydroxytryptamine receptor 5A; test: Displacement of [3H]-LSD from human 5-HT5A receptor expressed in Flp-In CHO cells after 90 mins by microbeta scintillation counting analysis; type: cell-based
[27] = molecular target: T9, 5-hydroxytryptamine receptor 1E; test: Displacement of [3H]5-HT from human 5-HT1E receptor expressed in HEK cells after 90 mins by microbeta scintillation counting analysis; type: cell-based
[28] = molecular target: T5, 5-hydroxytryptamine receptor 1B; test: Agonist activity at 5-HT1B receptor (unknown origin) at 2 uM by Tango assay; type: functional
[29] = molecular target: T8, 5-hydroxytryptamine receptor 1D; test: Antagonist activity at 5-HT1D receptor (unknown origin) by Tango assay; type: functional
[30] = molecular target: T6, 5-hydroxytryptamine receptor 2C; test: Displacement of [3H]-Mesulergine from human 5-HT2C receptor expressed in HEKT cells after 90 mins by microbeta scintillation counting analysis; type: cell-based
Mus musculus [31] = test: Neurotoxicity in mouse assessed as motor impairment at 100 mg/kg, ip after 0.25 to 4 hrs by rotarod test; type: toxicity, organism-based; conditions: in vivo
In short: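 Rotarod, four mice per condition after ip dosing (10, 30 or 100 mg/kg). The rod turns at a fixed 6 rpm, and each mouse is observed for 1 min. Falling off three times within that minute scores as minimal motor impairment. Results are the number impaired over the number tested at 0.25–4 h.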

Mus musculus [32] = test: Antinociceptive activity in mouse assessed as tail withdrawal latency at 100 mg/kg, ip by tail flick assay; type: functional, organism-based
Mus musculus [33] = test: Anticonvulsant activity in mouse assessed as protection against maximal electroshock-induced seizure at 100 mg/kg, ip pre-treated 0.25 to 4 hrs before electrical stimulation; type: functional, organism-based
In short: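 Maximal electroshock seizure test in mice, four per condition. Compound was given ip at 10, 30 and 100 mg/kg, and mice were challenged at 0.25, 0.5, 1, 2 and 4 h after treatment. Data are the number protected over the number tested.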

Mus musculus [34] = test: Anticonvulsant activity in mouse assessed as protection against 44 mA current-induced seizure at 100 mg/kg, ip pre-treated 2 to 4 hrs before current challenge by 6 Hz psychomotor seizure test; type: functional, organism-based; in short: as §1
Mus musculus [35] = test: Antinociceptive activity in mouse assessed as increase in pain response latency at 100 mg/kg, ip by hot plate assay; type: functional, organism-based
In short: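 Mice acclimatized for 10 min, then were placed on a hot plate held at 55 °C inside a clear open-top enclosure. Latency to hindpaw lick, hindpaw flick or jump was timed manually to the nearest 0.1 s.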

Mus musculus [36] = test: Anticonvulsant activity in mouse assessed as protection against 32/44 mA current-induced seizure at 10 to 100 mg/kg, ip pre-treated 0.25 to 4 hrs before current challenge by 6 Hz psychomotor seizure test; type: functional, organism-based; in short: as §1

T4 sequence (P41595 whole entry): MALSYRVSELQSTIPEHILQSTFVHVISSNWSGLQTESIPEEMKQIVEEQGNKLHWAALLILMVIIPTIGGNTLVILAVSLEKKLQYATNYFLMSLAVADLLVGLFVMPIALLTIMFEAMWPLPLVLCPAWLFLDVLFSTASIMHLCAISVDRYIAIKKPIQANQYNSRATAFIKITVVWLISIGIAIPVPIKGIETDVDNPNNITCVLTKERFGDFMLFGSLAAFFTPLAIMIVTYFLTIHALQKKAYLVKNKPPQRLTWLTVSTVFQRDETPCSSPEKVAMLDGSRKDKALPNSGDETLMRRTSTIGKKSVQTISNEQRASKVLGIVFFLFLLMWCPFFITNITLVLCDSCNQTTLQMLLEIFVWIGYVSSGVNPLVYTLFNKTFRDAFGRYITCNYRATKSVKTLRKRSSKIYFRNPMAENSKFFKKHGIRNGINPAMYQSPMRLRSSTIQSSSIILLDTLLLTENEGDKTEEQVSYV
T5 sequence (P28222 whole entry): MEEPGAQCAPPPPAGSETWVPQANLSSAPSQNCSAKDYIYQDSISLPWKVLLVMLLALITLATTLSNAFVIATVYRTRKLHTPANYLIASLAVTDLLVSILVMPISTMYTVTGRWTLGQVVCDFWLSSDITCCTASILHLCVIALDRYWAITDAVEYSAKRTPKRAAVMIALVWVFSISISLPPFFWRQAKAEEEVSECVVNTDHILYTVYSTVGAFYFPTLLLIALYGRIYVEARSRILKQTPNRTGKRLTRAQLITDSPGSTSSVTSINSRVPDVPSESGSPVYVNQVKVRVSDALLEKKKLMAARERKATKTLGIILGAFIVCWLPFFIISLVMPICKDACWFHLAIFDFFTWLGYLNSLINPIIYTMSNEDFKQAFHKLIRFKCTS
T8 sequence (P28221 whole entry): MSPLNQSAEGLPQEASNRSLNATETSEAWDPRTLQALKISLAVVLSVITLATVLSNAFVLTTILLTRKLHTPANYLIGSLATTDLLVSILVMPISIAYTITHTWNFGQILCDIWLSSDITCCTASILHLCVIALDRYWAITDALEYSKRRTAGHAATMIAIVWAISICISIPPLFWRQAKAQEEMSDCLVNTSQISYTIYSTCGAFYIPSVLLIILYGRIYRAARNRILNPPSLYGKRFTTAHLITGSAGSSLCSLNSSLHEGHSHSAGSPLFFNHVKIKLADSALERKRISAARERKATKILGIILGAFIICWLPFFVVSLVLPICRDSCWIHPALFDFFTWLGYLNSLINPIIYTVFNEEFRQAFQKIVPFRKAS
T3 sequence (P34969 whole entry): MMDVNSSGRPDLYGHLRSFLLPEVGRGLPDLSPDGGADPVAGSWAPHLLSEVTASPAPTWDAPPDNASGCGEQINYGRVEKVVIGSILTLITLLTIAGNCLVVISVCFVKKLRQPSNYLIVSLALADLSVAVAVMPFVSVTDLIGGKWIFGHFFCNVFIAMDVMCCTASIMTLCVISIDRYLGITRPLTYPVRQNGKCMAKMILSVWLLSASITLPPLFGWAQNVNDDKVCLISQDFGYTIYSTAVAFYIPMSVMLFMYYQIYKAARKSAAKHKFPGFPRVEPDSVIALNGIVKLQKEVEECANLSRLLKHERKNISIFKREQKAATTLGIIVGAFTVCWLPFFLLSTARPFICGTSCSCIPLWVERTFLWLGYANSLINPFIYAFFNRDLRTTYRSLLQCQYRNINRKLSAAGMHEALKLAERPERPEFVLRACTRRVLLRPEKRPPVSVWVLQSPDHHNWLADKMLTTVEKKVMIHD
T1 sequence (P47898 whole entry): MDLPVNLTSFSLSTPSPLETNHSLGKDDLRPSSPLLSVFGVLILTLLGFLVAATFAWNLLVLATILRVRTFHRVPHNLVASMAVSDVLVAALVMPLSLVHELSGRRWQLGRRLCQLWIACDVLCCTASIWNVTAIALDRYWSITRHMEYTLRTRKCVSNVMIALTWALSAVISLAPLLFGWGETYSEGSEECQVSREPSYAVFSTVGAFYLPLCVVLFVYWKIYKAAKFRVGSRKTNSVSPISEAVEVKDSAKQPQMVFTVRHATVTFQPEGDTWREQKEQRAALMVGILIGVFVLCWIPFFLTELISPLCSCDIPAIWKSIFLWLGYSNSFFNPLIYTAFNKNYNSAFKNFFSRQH
T7 sequence (P50406 whole entry): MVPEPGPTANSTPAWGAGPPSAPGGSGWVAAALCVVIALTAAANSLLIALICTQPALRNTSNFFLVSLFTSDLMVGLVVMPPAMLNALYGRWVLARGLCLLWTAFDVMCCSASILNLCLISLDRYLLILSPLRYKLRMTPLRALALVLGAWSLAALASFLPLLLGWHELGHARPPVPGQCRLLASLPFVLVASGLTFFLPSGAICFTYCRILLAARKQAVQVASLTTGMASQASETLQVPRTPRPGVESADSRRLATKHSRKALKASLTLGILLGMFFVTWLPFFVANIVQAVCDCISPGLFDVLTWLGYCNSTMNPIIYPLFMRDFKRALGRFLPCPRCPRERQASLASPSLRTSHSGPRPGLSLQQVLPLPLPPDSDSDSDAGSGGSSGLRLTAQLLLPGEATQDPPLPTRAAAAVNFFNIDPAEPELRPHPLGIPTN
T10 sequence (P28223 whole entry): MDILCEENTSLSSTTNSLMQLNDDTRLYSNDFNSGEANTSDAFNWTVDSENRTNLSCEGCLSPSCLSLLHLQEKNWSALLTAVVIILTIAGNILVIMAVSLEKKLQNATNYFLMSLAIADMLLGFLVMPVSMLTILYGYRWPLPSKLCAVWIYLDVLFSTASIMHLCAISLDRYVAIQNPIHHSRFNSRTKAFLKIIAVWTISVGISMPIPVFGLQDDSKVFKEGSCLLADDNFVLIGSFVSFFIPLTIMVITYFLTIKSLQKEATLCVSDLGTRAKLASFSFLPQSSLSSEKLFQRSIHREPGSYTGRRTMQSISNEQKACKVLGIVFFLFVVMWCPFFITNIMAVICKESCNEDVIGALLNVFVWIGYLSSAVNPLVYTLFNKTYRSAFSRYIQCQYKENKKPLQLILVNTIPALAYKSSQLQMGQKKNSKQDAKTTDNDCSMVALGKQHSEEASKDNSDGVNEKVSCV
T9 sequence (P28566 whole entry): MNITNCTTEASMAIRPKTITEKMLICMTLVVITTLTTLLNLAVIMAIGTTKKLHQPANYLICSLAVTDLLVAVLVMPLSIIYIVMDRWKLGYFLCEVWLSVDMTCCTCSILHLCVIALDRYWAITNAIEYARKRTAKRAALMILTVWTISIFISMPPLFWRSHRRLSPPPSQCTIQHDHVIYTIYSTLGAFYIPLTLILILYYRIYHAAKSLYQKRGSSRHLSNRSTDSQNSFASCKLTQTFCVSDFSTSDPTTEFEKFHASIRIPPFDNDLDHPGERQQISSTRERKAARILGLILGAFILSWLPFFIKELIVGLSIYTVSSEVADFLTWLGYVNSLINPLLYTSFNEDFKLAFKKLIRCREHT
5-hydroxytryptamine receptor 4, sequence (Q13639 whole entry): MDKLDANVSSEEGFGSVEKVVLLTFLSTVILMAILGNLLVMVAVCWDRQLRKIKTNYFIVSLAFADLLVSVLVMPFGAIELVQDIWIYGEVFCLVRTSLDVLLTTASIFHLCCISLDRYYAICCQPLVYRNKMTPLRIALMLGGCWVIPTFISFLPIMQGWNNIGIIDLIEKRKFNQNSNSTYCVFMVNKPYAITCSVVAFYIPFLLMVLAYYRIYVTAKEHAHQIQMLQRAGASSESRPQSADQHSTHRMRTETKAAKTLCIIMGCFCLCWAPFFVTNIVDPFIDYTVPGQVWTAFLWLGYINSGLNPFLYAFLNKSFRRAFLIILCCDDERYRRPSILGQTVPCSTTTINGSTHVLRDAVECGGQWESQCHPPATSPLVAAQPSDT

CCCC(CCC)C(=O)O [VALPROIC ACID]
ED50 (Mus musculus [1]): 310 mg/kg

CCC1(C)CC(=O)NC1=O (configuration not stated) [ETHOSUXIMIDE]
ED50 (Mus musculus [2]): > 600 mg/kg

C[C@@H]1SC(c2ccccc2O)=N[C@@H]1CO [PULICATIN A]
Ki [3]: > 10 µM
Ki [4]: > 10 µM
Ki [5]: > 10 µM
IC50 [6]: 30 µM
Ratio [7]: 50 to 140
Ki [8]: > 10 µM
Ki [9]: > 10 µM
Activity [10]: inactive
Ki [11]: > 10 µM
Ki [12]: > 10 µM
Ki [13]: > 10 µM
Ki [14]: > 10 µM

CCCCOc1ccc(C2=N[C@@H](CO)[C@H](C)S2)cc1 (relative stereo)
Ki [15]: 7.5 µM
IC50 [16]: > 10 µM
Ki [17]: > 10 µM
Ki [18]: 9.7 µM
IC50 [19]: 2100 nM
Ki [20]: > 10 µM
Ki [21]: > 10 µM
Ki [22]: 2200 nM
IC50 [6]: > 10 µM
Ki [23]: > 10 µM
EC50 [24]: 29 nM
IC50 [25]: > 10 µM
Ki [26]: > 10 µM
Ki [27]: > 10 µM
inhibition [28]: 100%
IC50 [29]: > 10 µM
Ki [30]: 3200 nM

C[C@@H]1SC(c2ccccc2O)=N[C@H]1CO
Ki [15]: 0.13 µM
Activity (Mus musculus [31]): Non-Toxic
IC50 [6]: 18 µM
Activity (Mus musculus [32]): inactive
Activity (Mus musculus [33]): inactive
Ratio [7]: 50 to 140
Activity [10]: inactive
Activity (Mus musculus [34]): inactive
Activity (Mus musculus [35]): Active
Ki [30]: 1600 nM
Activity (Mus musculus [36]): Active
